Most compounds without a hit are left out; they make up all but 1.8% or so of the library.
MBD2 inh = inhibitors of human MBD2 binding to methylated oligonucleotide; hit rate 0.31% among 370,000; TR-FRET; AID 686964; inhibition, % at 4.4 µM; Q9UBB5; in the data active = inhibition above about 13%
Target sequence (Q9UBB5 whole entry, looked up): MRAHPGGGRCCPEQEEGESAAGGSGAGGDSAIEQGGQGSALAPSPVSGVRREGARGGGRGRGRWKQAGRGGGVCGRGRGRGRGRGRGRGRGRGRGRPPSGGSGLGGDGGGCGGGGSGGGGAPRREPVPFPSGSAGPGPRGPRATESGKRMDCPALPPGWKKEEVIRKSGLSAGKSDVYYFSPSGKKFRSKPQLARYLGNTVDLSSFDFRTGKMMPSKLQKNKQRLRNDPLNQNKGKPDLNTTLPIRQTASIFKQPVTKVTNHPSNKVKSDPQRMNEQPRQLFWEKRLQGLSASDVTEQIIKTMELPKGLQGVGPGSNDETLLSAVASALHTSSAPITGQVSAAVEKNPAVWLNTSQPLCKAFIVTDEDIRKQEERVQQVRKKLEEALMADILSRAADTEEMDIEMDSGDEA
Casp6 inh = inhibitors of human caspase-6; purified caspase-6, Z-VEID-R110 cleavage fluorescence; inhibition, % at 12.5 µM; hit rate 0.53% among 350,000; AID 686996;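 active = mean inhibition across replicates at least about 35%, with every replicate also reaching that limit, limit read from the data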
UHRF1 MBD2 ctr = blocks human UHRF1 binding to methylated DNA | Q96T88 | UHRF1 binding to methylated oligo, TR-FRET | inhibition, % at 4.4 µM | hit rate 0.75% among 370,000; in the data active = inhibition above about 21%;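 also: UHRF1 SRA domain binding a hemimethylated CpG hairpin DNA probe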
NSD2 inh = blocks human histone methyltransferase NSD2. NSD2 peptide methylation, AlphaScreen, 120 min. inhibition, % at 12.5 µM. hit rate 0.54% among 310,000. AID 743445; in the data active = inhibition above about 50%
TDP2 inh = TDP2 (human) inhibition, absorbance primary screen; O95551; recombinant TDP2, T5PNP hydrolysis, p-nitrophenol absorbance 415 nm; inhibition, % at 12.8 µM; hit rate 0.34% among 370,000;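 active = inhibition above the mean of all tested compounds plus 3 SD, set per campaign, cut at about 25% in these data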
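Assay system: recombinant human TDP2 / Reagent: T5PNP substrate at 5 mM, a TopII-DNA adduct mimic / Measured by: epi absorbance from released p-nitrophenol / Evaluation: % inhibition relative to enzyme-containing and enzyme-free wells / Control set: enzyme-free and DMSO wells / Replicates: each compound tested once, singlicate / Schedule: enzyme reaction with compound for 2 h at 37 °C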
LEDGF integ inh = blocks HIV-1 LEDGF/p75-dependent DNA integration; TR-FRET IN-LEDGF/p75 DNA integration, Eu/Cy5; inhibition, % at 3.7 µM; hit rate 0.64% among 370,000; AID 743269;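 active = inhibition above the screen-wide mean plus 3 SD, cut at about 13% in these data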;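 also: signal is the Cy5 over europium emission ratio at 671 and 618 nm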
A number is an active result.

C[C@H](CO)N1C[C@H](C)[C@@H](CN(C)C(=O)C2CCC2)Oc2cc(-c3cccnc3)ccc2S1(=O)=O was read as Casp6 inh inactive.
For Cc1ccc(Cc2c(-c3ccc(C)cc3)nc3ccc(Cl)cn23)cc1 the results were MBD2 inh inactive, Casp6 inh inactive, UHRF1 MBD2 ctr inactive, TDP2 inh inactive and LEDGF integ inh inactive.
Screening Cc1ccc(NC(=O)N2C3CCCC2CC(NC(=O)C2CC2)C3)cc1 (stereo not drawn) returned MBD2 inh inactive, Casp6 inh inactive, UHRF1 MBD2 ctr inactive, NSD2 inh inactive, TDP2 inh inactive and LEDGF integ inh inactive.
CCC(=O)N1CC(=O)N2[C@H](CO)[C@@H](c3ccc(C#Cc4cccc(OC)c4)cc3)[C@H]2C1 was read as Casp6 inh inactive.
C[C@@H]1CN([C@H](C)CO)C(=O)CCCn2cc(nn2)CO[C@H]1CN(C)C(=O)CCC(F)(F)F was read as MBD2 inh inactive, Casp6 inh inactive, UHRF1 MBD2 ctr inactive, TDP2 inh inactive and LEDGF integ inh inactive.
`CN1C(=O)c2cc(NC(=O)C3CCCC3)ccc2OC[C@H]2O[C@@H](CC(=O)Nc3ccccc3)CC[C@H]21` gave Casp6 inh inactive.
Screening COCC(=O)Nc1ccc2c(c1)C(=O)N(C)C[C@H](OC)[C@H](C)CN(Cc1ccccn1)[C@@H](C)CO2 returned Casp6 inh inactive.
For O=S1(=O)C=CCN1Cc1cn(Cc2ccc(F)cc2)nn1 the results were MBD2 inh inactive, UHRF1 MBD2 ctr 47, TDP2 inh inactive and LEDGF integ inh inactive.
Screening O=C1c2ccccc2-c2onc3ccc(N4CCCC4)c1c23 returned MBD2 inh inactive, Casp6 inh inactive, UHRF1 MBD2 ctr 23, NSD2 inh inactive, TDP2 inh inactive and LEDGF integ inh inactive.
S=c1[nH]cc(-c2ccccc2)n1-c1cccc(Cl)c1 was read as MBD2 inh inactive, Casp6 inh 55, UHRF1 MBD2 ctr inactive, NSD2 inh inactive, TDP2 inh inactive and LEDGF integ inh inactive.
`CCNc1nc(NCC)nc(N/N=C/c2ccc(OC)cc2)n1` gave MBD2 inh inactive, Casp6 inh inactive, UHRF1 MBD2 ctr 53, NSD2 inh inactive, TDP2 inh inactive and LEDGF integ inh inactive.
For COCCNC(=O)/C(C#N)=C/c1ccc(-c2ccc(S(=O)(=O)N3CCOCC3)cc2)o1 the results were MBD2 inh inactive, Casp6 inh inactive, UHRF1 MBD2 ctr 69, NSD2 inh inactive, TDP2 inh inactive and LEDGF integ inh inactive.
Screening Cc1ccc(S(=O)(=O)Nc2cccc3c2O[C@H](CN(C)Cc2ccc(-c4ccccc4)cc2)[C@@H](C)CN([C@@H](C)CO)C3=O)cc1 returned Casp6 inh inactive.
`C[C@@H]1CN([C@H](C)CO)C(=O)c2cccc(N(C)C)c2O[C@@H]1CN(C)Cc1ccc(Cl)c(Cl)c1` gave Casp6 inh inactive.
Screening Cc1c(OCC(=O)N2C[C@H]3C[C@@H](C2)c2cccc(=O)n2C3)ccc2c3c(c(=O)oc12)CCCC3 returned MBD2 inh inactive, Casp6 inh inactive, UHRF1 MBD2 ctr inactive, TDP2 inh inactive and LEDGF integ inh inactive.
`O=C(Nc1cccc2nsnc12)c1cccnc1` gave MBD2 inh inactive, Casp6 inh inactive, UHRF1 MBD2 ctr 55, NSD2 inh inactive, TDP2 inh inactive and LEDGF integ inh inactive.
CCCCCn1nnnc1-c1nc2cc(C)c(C)cc2[nH]c1=O was read as MBD2 inh inactive, Casp6 inh 42, UHRF1 MBD2 ctr inactive, TDP2 inh inactive and LEDGF integ inh inactive.
`CC1(C)C(=O)Nc2ccccc2N1C(=O)COC(=O)c1ccc([N+](=O)[O-])o1` gave MBD2 inh inactive, Casp6 inh 47, UHRF1 MBD2 ctr inactive, NSD2 inh inactive, TDP2 inh inactive and LEDGF integ inh inactive.
Cn1c(C(=O)N2CCCC(C(=O)NCc3cccs3)C2)cc2sccc21 (stereo not drawn) was read as MBD2 inh inactive, Casp6 inh inactive, UHRF1 MBD2 ctr inactive, TDP2 inh inactive and LEDGF integ inh inactive.
`OCC[C@@H]1C[C@H](O)[C@@H](O)[C@@]2(OCc3cc(C(F)(F)F)ccc32)O1` gave MBD2 inh inactive, Casp6 inh inactive, UHRF1 MBD2 ctr 22, TDP2 inh inactive and LEDGF integ inh inactive.
`COc1ccc(-c2[nH]ncc2CN(C)CCN2CCOCC2)cc1F` gave MBD2 inh inactive, Casp6 inh inactive, UHRF1 MBD2 ctr 22, NSD2 inh inactive, TDP2 inh inactive and LEDGF integ inh inactive.
`COc1ccc(S(=O)(=O)Nc2ccc3c(c2)C(=O)N([C@H](C)CO)C[C@@H](C)[C@@H](CN(C)S(=O)(=O)c2ccccc2)O3)cc1` gave Casp6 inh inactive.
Screening COc1cccc(C(=O)N/N=C(\C)c2ccc(NC(=O)Cc3ccccc3)cc2)c1OC returned MBD2 inh inactive, Casp6 inh inactive, UHRF1 MBD2 ctr inactive, NSD2 inh inactive, TDP2 inh inactive and LEDGF integ inh inactive.
Screening COCC#Cc1cnc2c(c1)C(=O)N([C@H](C)CO)C[C@@H](C)[C@@H](CN(C)C(=O)C1CCCCC1)O2 returned Casp6 inh inactive.
`CN1OC[C@@H]2CN(C(=O)CCc3ccccc3)[C@H](c3ccccc3Br)C[C@@H]21` gave MBD2 inh inactive, Casp6 inh inactive, UHRF1 MBD2 ctr 77.0, TDP2 inh inactive and LEDGF integ inh inactive.
`CCCC(=O)N/C(N)=N/c1nc(C)c2ccccc2n1` gave MBD2 inh inactive, Casp6 inh inactive, UHRF1 MBD2 ctr 34, NSD2 inh inactive, TDP2 inh inactive and LEDGF integ inh inactive.
Screening CCOC(=O)C(Cc1ccc(OC)c([N+](=O)[O-])c1)NC(=O)CCC(=O)Nc1ccc(OC)cc1 (stereo not drawn) returned MBD2 inh inactive, Casp6 inh inactive, UHRF1 MBD2 ctr 27.6, NSD2 inh inactive, TDP2 inh inactive and LEDGF integ inh inactive.
For CC1CN(C(=O)c2ccccc2Oc2ccccc2)CC(C)O1 (stereo not drawn) the results were MBD2 inh inactive, Casp6 inh inactive, UHRF1 MBD2 ctr 32.9, NSD2 inh inactive, TDP2 inh inactive and LEDGF integ inh inactive.
Screening CCOc1ccc2nc(SCC(=O)NC(=O)NCc3ccco3)sc2c1 returned MBD2 inh inactive, UHRF1 MBD2 ctr inactive, NSD2 inh inactive, TDP2 inh inactive and LEDGF integ inh inactive.
For COc1cccc(C#Cc2cnc3c(c2)C(=O)N([C@@H](C)CO)C[C@@H](C)[C@H](CN(C)C(=O)C2CCC2)O3)c1 the results were Casp6 inh inactive.
Cc1ccc(SC2CCN(C(=O)C3CCC(=O)N(C4CC4)C3)CC2)cc1 (stereo not drawn) was read as MBD2 inh inactive, Casp6 inh inactive, UHRF1 MBD2 ctr 22, NSD2 inh inactive, TDP2 inh inactive and LEDGF integ inh inactive.

Screens (PubChem BioAssay)
